# ChEMBL document CHEMBL5346888, “Insight into non-nucleoside triazole-based systems as viral polymerases inhibitors” (Eur J Med Chem, 2023)
# How the values were obtained:
# [1] = target: Hepatitis C virus NS5B RNA-dependent RNA polymerase (Hepatitis C virus) (UniProt Q8JXU8); assay: Inhibition of Hepatitis C virus NS5B polymerase at 100 uM relative to control; settings: Hepacivirus hominis
# [2] = target: Hepatitis C virus NS5B RNA-dependent RNA polymerase (Hepatitis C virus, UniProt Q8JXU8); assay: Inhibition of Hepatitis C virus NS5B polymerase; set-up: species or system Hepacivirus hominis
# Sequence of Hepatitis C virus NS5B RNA-dependent RNA polymerase (Q8JXU8 whole entry): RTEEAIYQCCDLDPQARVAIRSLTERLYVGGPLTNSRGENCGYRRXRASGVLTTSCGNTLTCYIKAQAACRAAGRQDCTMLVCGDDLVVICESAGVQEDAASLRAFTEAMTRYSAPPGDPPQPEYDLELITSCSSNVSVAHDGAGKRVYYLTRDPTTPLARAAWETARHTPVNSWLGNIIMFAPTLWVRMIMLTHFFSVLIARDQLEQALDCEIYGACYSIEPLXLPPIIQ
# [3] = target: CYP2D6 (Homo sapiens, UniProt P10635); assay: Inhibition of CYP2D6 (unknown origin); format: ADME
# Sequence of CYP2D6 (P10635 whole entry): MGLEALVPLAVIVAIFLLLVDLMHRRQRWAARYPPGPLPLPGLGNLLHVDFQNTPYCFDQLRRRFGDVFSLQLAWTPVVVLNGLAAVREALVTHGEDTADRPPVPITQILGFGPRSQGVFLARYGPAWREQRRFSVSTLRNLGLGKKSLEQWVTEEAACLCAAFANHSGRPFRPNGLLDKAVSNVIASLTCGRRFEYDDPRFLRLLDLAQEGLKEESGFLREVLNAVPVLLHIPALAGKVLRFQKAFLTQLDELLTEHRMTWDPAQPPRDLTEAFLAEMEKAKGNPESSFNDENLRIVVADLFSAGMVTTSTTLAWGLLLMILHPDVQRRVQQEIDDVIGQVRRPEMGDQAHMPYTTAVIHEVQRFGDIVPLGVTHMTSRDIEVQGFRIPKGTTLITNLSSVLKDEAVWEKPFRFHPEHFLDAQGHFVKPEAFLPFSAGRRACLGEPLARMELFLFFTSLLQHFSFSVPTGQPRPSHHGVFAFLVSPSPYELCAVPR
# [4] = Selectivity index, ratio of CC50 for cytotoxicity against African green monkey Vero E6 cells assessed as reduction in cell viability to EC50 for antiviral activity against SARS-CoV-2 infected in African green monkey Vero E6 cells assessed as inhibition of virus growth; format: toxicity, cell-based, Vero C1008; settings: read-out: Ratio CC50/EC50
# [5] = system: SARS-CoV-2; assay: Antiviral activity against SARS-CoV-2 infected in African green monkey Vero E6 cells assessed as inhibition of virus growth; format: functional, organism-based; settings: Severe acute respiratory syndrome coronavirus 2, Vero C1008
# [6] = Cytotoxicity against dog MDCK cells assessed as reduction in cell viability by MTT assay; format: toxicity, cell-based, Canis lupus familiaris
# [7] = Selectivity index, ratio of CC50 for cytotoxicity against dog MDCK cells assessed as reduction in cell viability by MTT assay to EC50 for antiviral activity against influenza A H1N1 infected in MDCK cells assessed as reduction in viral replication by plaque reduction assay; format: toxicity, cell-based; settings: read-out: Ratio CC50/EC50
# [8] = system: Influenza A virus; assay: Antiviral activity against influenza A H1N1 infected in MDCK cells assessed as reduction in viral replication by plaque reduction assay; format: functional, organism-based
# [9] = system: Influenza A virus; assay: Antiviral activity against Influenza A virus H9N2 infected in MDCK cells assessed as inhibition of viral replication; format: functional, organism-based
# [10] = Cytotoxicity against human MT4 cells assessed as reduction in cell viability; format: toxicity, cell-based
# How it was run: (§1)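 MT-4 cells infected with wild-type HIV-1 IIIB, or with RES056 (K103N + Y181C double RT mutant) for the SI ratio line. Antiviral activity and cytotoxicity were both read by the tetrazolium (MTT) colorimetric method. […] SI was calculated as CC50/EC50.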
# [11] = system: Human orthopneumovirus; assay: Antiviral activity against RSV A infected in human HEp-2 cells assessed as inhibition of virus-induced cytopathogenic effect; format: functional, organism-based; settings: human respiratory syncytial virus
# [12] = Antiviral activity against RSV B infected in human HEp-2 cells assessed as inhibition of virus-induced cytopathogenic effect; format: functional, cell-based; settings: human respiratory syncytial virus
# [13] = Selectivity index, ratio of CC50 for cytotoxicty against human Huh-7 cells to EC50 for antiviral activity against HCV infected in human Huh-7 cells assessed as reduction in viral infection; format: toxicity, cell-based; settings: read-out: Ratio CC50/EC50
# [14] = Cytotoxicity against dog MDCK cells assessed as reduction in cell viability; format: toxicity, cell-based, Canis lupus familiaris
# [15] = system: Huh-7; assay: Anticancer activity against human Huh-7 cells measured after 72 hrs; format: functional, cell-based; settings: Huh-7, 72 h
# [16] = system: Human immunodeficiency virus 1; assay: Antiviral activity against HIV-1 harboring reverse transcriptase E138K mutant infected in human MT4 cells assessed as reduction in virus-induced cytopathic effect; format: functional, organism-based; settings: Human immunodeficiency virus 1, MT4
# [17] = system: Human immunodeficiency virus 1; assay: Antiviral activity against wild type HIV-1 IIIB infected in human MT4 cells assessed as reduction in virus-induced cytopathicity by MTT assay; format: functional, organism-based; settings: Human immunodeficiency virus 1, IIIB; how it was run: as §1
# [18] = system: Human immunodeficiency virus 1; assay: Antiviral activity against HIV-1 harboring reverse transcriptase Y188L mutant infected in human MT4 cells assessed as reduction in virus-induced cytopathic effect; format: functional, organism-based; settings: Human immunodeficiency virus 1, MT4
# [19] = system: Human immunodeficiency virus 1; assay: Antiviral activity against HIV-1 harboring reverse transcriptase F227L/V106A double mutant infected in human MT4 cells assessed as reduction in virus-induced cytopathic effect; format: functional, organism-based; settings: Human immunodeficiency virus 1, MT4
# [20] = Selectivity index, ratio of CC50 for cytotoxicity against human MT4 cells assessed as reduction in cell viability to EC50 for antiviral activity against wild type HIV-1 IIIB infected in human MT4 cells; format: toxicity, cell-based; settings: read-out: Ratio CC50/EC50; how it was run: as §1
# [21] = system: Human immunodeficiency virus 1; assay: Antiviral activity against HIV-1 harboring reverse transcriptase Y181C mutant infected in human MT4 cells assessed as reduction in virus-induced cytopathic effect; format: functional, organism-based; settings: Human immunodeficiency virus 1, MT4
# [22] = system: Human immunodeficiency virus 1; assay: Antiviral activity against HIV-1 harboring reverse transcriptase K103N mutant infected in human MT4 cells assessed as reduction in virus-induced cytopathic effect; format: functional, organism-based; settings: Human immunodeficiency virus 1, MT4
# [23] = system: Human immunodeficiency virus 1; assay: Antiviral activity against HIV-1 harboring K103 N/Y181C double mutant infected in human HeLa cells assessed as reduction in viral growth; format: functional, organism-based; settings: Human immunodeficiency virus 1, HeLa
# [24] = system: Human immunodeficiency virus 1; assay: Antiviral activity against wild type HIV-1 infected in human HeLa cells assessed as reduction in viral growth; format: functional, organism-based; settings: Human immunodeficiency virus 1, HeLa
# [25] = system: Human immunodeficiency virus 1; assay: Antiviral activity against wild type HIV-1 infected in human HeLa cells assessed as reduction in viral growth incubated for 48 hrs by bright-glo luciferase assay; format: functional, organism-based; settings: Human immunodeficiency virus 1, HeLa
# [26] = Cytotoxicity against human HeLa cells assessed as reduction in cell viability incubated for 48 hrs by cellTiter-glo assay; format: toxicity, cell-based
# [27] = system: Human immunodeficiency virus 1; assay: Antiviral activity against HIV-1 harboring K103N/Y181C double mutant infected in human HeLa cells assessed as reduction in viral growth incubated for 48 hrs by bright-glo luciferase assay; format: functional, organism-based; settings: Human immunodeficiency virus 1, HeLa
# [28] = Selectivity index, ratio of CC50 for cytotoxicity against human MT4 cells assessed as reduction in cell viability to EC50 for antiviral activity against HIV-1 RES056 infected in human MT4 cells; format: toxicity, cell-based; settings: read-out: Ratio CC50/EC50; how it was run: as §1
# [29] = system: Hepatitis C virus; assay: Antiviral activity against HCV assessed as reduction in viral growth; format: functional, organism-based, Hepacivirus hominis
# Sequence of Hepatitis C virus NS5B RNA-dependent RNA polymerase (Hepatitis C virus) (Q8JXU8 as listed by the source): as the sequence (Q8JXU8 whole entry) above
smiles,measurement,setting,value
CCc1cccc2c3c([nH]c12)C(CC)(Cc1n[nH]c(=S)n1-c1ccccc1)OCC3 (stereo unspecified),inhibition,[1],49.5%
Cc1cc(C)n2nc(CC3=C(O)CC(CCc4ccc(C(C)(C)O)c(F)c4)(C4CCCC4)OC3=O)nc2n1 (stereo unspecified),IC50,[2],140 nM
same,IC50,[3],> 6000 nM
O=C(OCc1cn(-c2ccc(Cl)cc2)nn1)c1cnccn1,selectivity ratio,[4],1.7
same,IC50,[5],1150 nM
CCc1c(C)nc2nnc(-c3ccccc3Cl)n2c1O,CC50,[6],125000 nM
same,selectivity ratio,[7],227
same,EC50,[8],550 nM
same,EC50,[9],90 nM
CCC(C#N)(CC)c1ccc(CCC2(C3CCCC3)CC(O)=C(Cc3nc4nc(C)cc(C)n4n3)C(=O)O2)cc1F (stereo unspecified),IC50,[2],5 nM
same,IC50,[3],> 6000 nM
COc1ccc(-n2cc(COC(=O)c3cnccn3)nn2)cc1,selectivity ratio,[4],3.2
same,IC50,[5],120 nM
Cc1ccnc2c1NC(=O)c1cccnc1N2C1CC1 [NEVIRAPINE],CC50,[10],> 15000 nM
COc1cc(-c2noc(-c3nnn(-c4ccccc4Cl)c3C)n2)cc(OC)c1OC,EC50,[11],1000 nM
same,EC50,[12],1000 nM
O=C(CC(=O)c1nnc[nH]1)c1ccc(OCc2ccc(F)cc2)cc1,selectivity ratio,[13],> 128
CCc1cc(CC[C@@]2(C3CCCC3)CC(O)=C(Cc3nc4nc(C)cc(C)n4n3)C(=O)O2)cc(CC)n1,IC50,[2],12 nM
CCc1cccc2c3c([nH]c12)C(CC)(Cc1n[nH]c(=S)n1CC)OCC3 (stereo unspecified),inhibition,[1],74.6%
same,IC50,[2],21600 nM
COc1ccc(C(=O)Nc2nc3n(n2)C(c2ccccc2)C=C(C)N3)cc1 (stereo unspecified),CC50,[14],> 250000 nM
CCCCn1c(CC2(CC)OCCc3c2[nH]c2c(CC)cccc32)n[nH]c1=S (stereo unspecified),inhibition,[1],72.3%
same,IC50,[2],25400 nM
CCc1cc(CC[C@]2(C3CCCC3)CC(O)=C(Cc3nc4nc(C)cc(C)n4n3)C(=O)O2)cc(CC)n1 [FILIBUVIR],IC50,[2],7 nM
CCc1cccc2c3c([nH]c12)C(CC)(Cc1n[nH]c(=S)n1C)OCC3 (stereo unspecified),inhibition,[1],78.9%
same,IC50,[2],14800 nM
same,EC50,[15],4290 nM
CCc1cc(CCC2(C3CCCC3)CC(O)=C(Cc3nc4nc(C)cc(C)n4n3)C(=O)O2)cc(CC)n1 (stereo unspecified),IC50,[2],16 nM
COc1ccccc1-n1cc(COC(=O)c2cnccn2)nn1,selectivity ratio,[4],2.1
same,IC50,[5],1080 nM
CC(C)Nc1cccnc1N1CCN(C(=O)c2cc3cc(NS(C)(=O)=O)ccc3[nH]2)CC1 [DELAVIRDINE],EC50,[16],51 nM
same,EC50,[17],38 nM
same,EC50,[18],840 nM
same,EC50,[19],2270 nM
same,selectivity ratio,[20],733
same,EC50,[21],2460 nM
same,EC50,[22],3000 nM
Cc1ccc(NC(=O)CSc2nnc(C)n2-c2ccccc2)c(Br)c1,EC50,[23],1300 nM
same,EC50,[24],100 nM
O=C(OCc1cn(-c2ccc(F)cc2)nn1)c1cnccn1,selectivity ratio,[4],0.3
same,IC50,[5],12200 nM
NS(=O)(=O)c1ccc(NC(=O)CSc2nnc(Br)n2-c2ccc(C3CC3)c3ccccc23)c(Cl)c1,EC50,[25],0.14 nM
same,CC50 at 48 h,[26],≥ 3000 nM
same,EC50,[27],0.23 nM
CCCn1c(CC2(CC)OCCc3c2[nH]c2c(CC)cccc32)n[nH]c1=S (stereo unspecified),inhibition,[1],69%
same,IC50,[2],26000 nM
O=C(OCc1cn(-c2ccc([N+](=O)[O-])cc2)nn1)c1cnccn1,selectivity ratio,[4],10.3
same,IC50,[5],477 nM
Cc1cc(C)c(Oc2cc(Nc3ccc(C#N)cc3)ncc2C(=O)NCc2cn(CCC#N)nn2)c(C)c1,selectivity ratio,[28],17
same,selectivity ratio,[20],2040
NC(=O)c1nc(F)cnc1O,selectivity ratio,[4],3.8
same,IC50,[5],1380 nM
Cc1cc(C)c(Oc2cc(Nc3ccc(C#N)cc3)ncc2C(=O)NCc2cn(CC(=O)N3CCCC3)nn2)c(C)c1,EC50,[17],20 nM
same,selectivity ratio,[28],41
same,selectivity ratio,[20],2100
O=C(OCc1cn(-c2ccccc2Cl)nn1)c1cnccn1,selectivity ratio,[4],3.7
same,IC50,[5],952 nM
Cc1cc(C)n2nc(CC3=C(O)CC(CCc4ccc(C(C)(C)C#N)c(F)c4)(C4CCCC4)OC3=O)nc2n1 (stereo unspecified),IC50,[2],3 nM
same,EC50,[29],15 nM
C=CCn1c(CC2(CC)OCCc3c2[nH]c2c(CC)cccc32)n[nH]c1=S (stereo unspecified),inhibition,[1],58.2%
same,IC50,[2],40300 nM
CCc1cccc2c3c([nH]c12)C(CC)(Cc1n[nH]c(=S)n1Cc1ccccc1)OCC3 (stereo unspecified),inhibition,[1],3.78%
Cc1cc(C)c(Oc2cc(Nc3ccc(C#N)cc3)ncc2C(=O)NCc2cn(CC(=O)N3CCOCC3)nn2)c(C)c1,EC50,[17],20 nM
same,selectivity ratio,[28],12
same,selectivity ratio,[20],9280
CCc1cccc2c3c([nH]c12)C(CC)(Cc1n[nH]c(=S)n1C1CCCCC1)OCC3 (stereo unspecified),inhibition,[1],45.6%
